# Assay results from paper PMC12120100 (Scientific Reports, 2025).
# How the values were obtained:
# Assay in all cases: Alkaline comet assay
# Assay type in all cases: cell-based, human
# [1] = test system: HT-29 cells; conditions: HT-29, 20 µM (positive control), 24 h, ± SEM
# Summary of the method: (§1)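 Alkaline comet assay. Cells seeded in 6-well plates at 150 000 (HT-29), 250 000 (PC3) or 600 000 (PBLs) per 2 mL and left 24 h, then exposed 24 h (37 °C, 5% CO2) to test compound at 0.5, 1 and 2 µM. Controls: untreated and 20 µM bleomycin. Cells pelleted at 1400 rpm, 10 min, 4 °C. Slides stained with DAPI (1 µg/ml); about 100 cells/slide scored. Output: mean % tail DNA ± SEM; ANOVA with Dunnett's test.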
# [2] = test system: PBLs; conditions: 20 µM (positive control), 24 h, ± SEM
# Summary of the method: as §1
# [3] = test system: PC-3 cells; conditions: PC-3, 20 µM (positive control), 24 h, ± SEM
# Summary of the method: as §1
substance,measurement,setting,value
bleomycin,DNA damage (mean tail DNA %),[1],33.58 ± 3.62%
same,DNA damage (mean tail DNA %),[2],41.33 ± 1.95%
same,DNA damage (mean tail DNA %),[3],44.99 ± 2.37%
